Measured values as given in ChEMBL document CHEMBL1134519, “Synthesis, nicotinic acetylcholine receptor binding, and antinociceptive properties of 2-exo-2-(2'-substituted 5'-pyridinyl)-7-azabicyclo[2.2.1]heptanes. Epibatidine analogues” (J Med Chem, 2001).

How the values were obtained:
[1] = biological target: T1, Neuronal acetylcholine receptor; alpha4/beta2 (Rattus norvegicus, UniProt P09483+P12390); experiment: Inhibition of [3H]-nicotine binding at the nicotinic acetylcholine receptor alpha4-beta2; assay type: protein-complex assay
T1 sequence (P09483 whole entry): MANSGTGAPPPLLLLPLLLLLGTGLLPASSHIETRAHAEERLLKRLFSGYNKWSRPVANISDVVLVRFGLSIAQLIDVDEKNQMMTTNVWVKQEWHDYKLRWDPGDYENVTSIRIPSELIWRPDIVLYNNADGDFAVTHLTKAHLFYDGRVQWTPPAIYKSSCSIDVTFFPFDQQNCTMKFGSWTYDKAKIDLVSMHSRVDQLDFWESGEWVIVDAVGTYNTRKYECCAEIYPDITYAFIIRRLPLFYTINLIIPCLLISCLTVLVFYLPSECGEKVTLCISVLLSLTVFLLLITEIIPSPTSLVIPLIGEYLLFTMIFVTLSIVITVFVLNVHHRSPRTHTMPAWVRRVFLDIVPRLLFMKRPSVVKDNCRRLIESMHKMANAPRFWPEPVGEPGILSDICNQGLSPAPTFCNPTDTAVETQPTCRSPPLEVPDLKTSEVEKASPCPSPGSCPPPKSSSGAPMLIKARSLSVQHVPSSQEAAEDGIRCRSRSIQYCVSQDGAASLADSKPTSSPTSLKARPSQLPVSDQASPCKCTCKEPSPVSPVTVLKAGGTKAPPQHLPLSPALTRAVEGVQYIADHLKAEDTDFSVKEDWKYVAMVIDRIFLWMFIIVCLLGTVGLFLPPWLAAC
T1 sequence (P12390 whole entry): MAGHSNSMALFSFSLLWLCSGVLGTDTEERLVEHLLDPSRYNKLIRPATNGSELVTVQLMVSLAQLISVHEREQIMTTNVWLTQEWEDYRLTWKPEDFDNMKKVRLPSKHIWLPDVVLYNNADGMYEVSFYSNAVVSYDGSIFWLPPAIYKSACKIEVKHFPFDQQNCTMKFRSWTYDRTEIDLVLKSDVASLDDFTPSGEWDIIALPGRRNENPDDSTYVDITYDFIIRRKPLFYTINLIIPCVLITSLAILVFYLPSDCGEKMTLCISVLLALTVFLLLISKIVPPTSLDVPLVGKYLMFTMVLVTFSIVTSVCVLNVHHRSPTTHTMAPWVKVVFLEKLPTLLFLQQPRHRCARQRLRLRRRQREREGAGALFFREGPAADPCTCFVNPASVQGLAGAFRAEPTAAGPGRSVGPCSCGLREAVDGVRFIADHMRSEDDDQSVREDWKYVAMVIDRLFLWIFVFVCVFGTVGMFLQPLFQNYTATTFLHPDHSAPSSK

[2] = biological target: T1, Neuronal acetylcholine receptor; alpha4/beta2; experiment: Non-specific binding in presence of 300 uM nicotine at nicotinic acetylcholine receptor alpha4-beta2 in rat cerebral cortex membranes; assay type: cell membranes, Membrane
[3] = Hill slope value of the compound
[4] = biological target: T1, Neuronal acetylcholine receptor; alpha4/beta2; experiment: Inhibition of [3H]epibatidine binding at the nicotinic acetylcholine receptor alpha4-beta2 in male rat cerebral cortex; assay type: tissue-based
Mus musculus [5] = organism: Mus musculus; experiment: Antinociception by tail-flick test in male ICR mice after intrathecal (i.t.) injection; assay type: functional
Procedure, shortened: (§1)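 Male ICR mice injected intrathecally, free-hand between L4 and L6 while unanesthetized. Tail-flick latency was read before treatment (control 2-4 s) and 5 min after injection, with a 10 s cutoff. The result was expressed as %MPE = [(test − control)/(10 − control)] × 100. There were 8-12 mice per dose and at least four doses, and ED50 with 95% CL came from unweighted least-squares linear regression.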

Mus musculus [6] = experiment: Antinociception by tail-flick test in male ICR mice after intrathecal (i.t.) injection, at 32.5 mg/kg; assay type: functional; procedure, shortened: as §1
Mus musculus [7] = experiment: Antinociception by tail-flick test in male ICR mice after intrathecal (i.t.) injection at 112 mg/kg; assay type: functional; procedure, shortened: as §1
[8] = biological target: T1, Neuronal acetylcholine receptor; alpha4/beta2; experiment: Inhibition of […] binding at the nicotinic acetylcholine receptor alpha4-beta2 in male rat cerebral cortex; assay type: tissue-based
Procedure, shortened: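 Male rat cerebral cortex homogenate (3 mg wet weight) was incubated with 0.5 nM [3H]epibatidine and 10-12 test concentrations, in buffer at pH 7.4 with 1% DMSO final, for 4 h at room temperature. Nonspecific binding was defined with 300 µM (-)-nicotine. Samples were filtered on PEI-soaked GF/B and counted by scintillation. IC50 came from at least three independent experiments by nonlinear regression, and Ki by Cheng-Prusoff.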

Compound	Ki [1] [nM]	Hill coefficient [3]	ED50 (Mus musculus [5]) [nM mouse-1]	also measured
CN1CCCC1c1ccc(O)nc1 (stereo not drawn)	1070			
c1cncc(C2CC3CCC2N3)c1 (stereo not drawn) [DESCHLOROEPIBATIDINE]		0.8	0.2	Ki [2]: 0.031 nM; Ki [4]: 0.02 nM
CN1CCCC1c1ccc(F)nc1 (stereo not drawn)	1.03			
CN1CCC[C@H]1c1cccnc1 [NICOTINE]		0.9	74	
Ic1ccc(C2CC3CCC2N3)cn1 (stereo not drawn)				Ki [2]: 0.48 nM; Ki [4]: 0.07 nM
CN1CCCC1c1ccc(Br)nc1 (stereo not drawn)	0.45			
CN1CCCC1c1ccc(N)nc1 (stereo not drawn)	81			
Clc1ccc([C@@H]2C[C@H]3CC[C@@H]2N3)cn1 [(+)-EPIBATIDINE]			0.5	
Fc1ccc(C2CC3CCC2N3)cn1 (stereo not drawn)		0.9	0.31	
CN1CCCC1c1ccc(Cl)nc1 (stereo not drawn)	0.63			
CN(C)c1ccc(C2CC3CCC2N3)cn1 (stereo not drawn)		1		inhibition in vivo at 32.5 mg/kg (Mus musculus [6]): 10%
Nc1ccc(C2CC3CCC2N3)cn1 (stereo not drawn)		1		Ki [4]: 1.3 nM; inhibition in vivo at 112 mg/kg (Mus musculus [7]): 27%
O=c1ccc(C2CC3CCC2N3)c[nH]1 (stereo not drawn)				Ki [8]: 107 nM
Clc1ccc([C@H]2C[C@@H]3CC[C@H]2N3)cn1 [(-)-EPIBATIDINE]			0.6	
Brc1ccc(C2CC3CCC2N3)cn1 (stereo not drawn)		0.9	0.33	Ki [4]: 0.023 nM
Oc1ccc(C2CC3CCC2N3)cn1 (stereo not drawn)		1	52.4	
